System: Fibroblast
Experiment: Multiplex assay against human fibroblast
Assay type: toxicity, cell-based
Method in brief: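 At seeding, live cells were stained with Hoechst33342, BioTracker Green Microtubule Cytoskeleton Dye, MitoTracker Red and Annexin V Alexa Fluor 680. After compound addition they were imaged on a CQ1 microscope at 37°C and 5% CO2, and CellPathfinder machine-learning gating sorted them into Hoechst high-intensity objects or normal cells, with normal cells further split into healthy, pyknosed or fragmented nuclei and pyknosed cells into mitotic or apoptotic. Tubulin, mitochondrial-mass and membrane-permeability phenotypes are given as per cents of cells with healthy nuclei.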

[1] = 12 h, 1 µM, compound concentration 1 uM, replicate 1
[2] = 12 h, 1 µM, compound concentration 1 uM, replicate 2
[3] = 12 h, 10 µM, compound concentration 10 uM, replicate 1
[4] = 12 h, 10 µM, compound concentration 10 uM, replicate 2
[5] = 24 h, 1 µM, compound concentration 1 uM, replicate 1
[6] = 24 h, 1 µM, compound concentration 1 uM, replicate 2
[7] = 24 h, 10 µM, compound concentration 10 uM, replicate 1
[8] = 24 h, 10 µM, compound concentration 10 uM, replicate 2
[9] = 48 h, 1 µM, compound concentration 1 uM, replicate 1
[10] = 48 h, 1 µM, compound concentration 1 uM, replicate 2
[11] = 48 h, 10 µM, compound concentration 10 uM, replicate 1
[12] = 48 h, 10 µM, compound concentration 10 uM, replicate 2

CCOc1c2c(c(OCC)c3ncccc13)CN(c1ccc(CS(=O)(=O)NC(=O)Cc3ccccc3OC)cc1C)C2=O
Population Apoptotic (%) [1]: 44% | Population Fragmented Nuclei (%) [1]: 15% | Population Healthy Nuclei (%) [1]: 68% | Population Hoechst High Intensity Objects (%) [1]: 0% | Population Membrane Permeable-Phenotype (%) [1]: 1% | Population Mitochondria Different-Phenotype (%) [1]: 3% | Population Mitotic Cells (%) [1]: 55% | Population Normal (%) [1]: 99% | Population Pyknosed Nuclei (%) [1]: 15% | Population Tubulin-Different-Phenotype (%) [1]: 23% | Total Cell Count [1]: 120 | Population Apoptotic (%) [2]: 38% | Population Fragmented Nuclei (%) [2]: 37% | Population Healthy Nuclei (%) [2]: 42% | Population Hoechst High Intensity Objects (%) [2]: 4% | Population Membrane Permeable-Phenotype (%) [2]: 8% | Population Mitochondria Different-Phenotype (%) [2]: 2% | Population Mitotic Cells (%) [2]: 61% | Population Normal (%) [2]: 95% | Population Pyknosed Nuclei (%) [2]: 19% | Population Tubulin-Different-Phenotype (%) [2]: 62% | Total Cell Count [2]: 111 | Population Apoptotic (%) [3]: 35% | Population Fragmented Nuclei (%) [3]: 15% | Population Healthy Nuclei (%) [3]: 63% | Population Hoechst High Intensity Objects (%) [3]: 1% | Population Membrane Permeable-Phenotype (%) [3]: 1% | Population Mitochondria Different-Phenotype (%) [3]: 6% | Population Mitotic Cells (%) [3]: 64% | Population Normal (%) [3]: 98% | Population Pyknosed Nuclei (%) [3]: 21% | Population Tubulin-Different-Phenotype (%) [3]: 27% | Total Cell Count [3]: 161 | Population Apoptotic (%) [4]: 21% | Population Fragmented Nuclei (%) [4]: 19% | Population Healthy Nuclei (%) [4]: 50% | Population Hoechst High Intensity Objects (%) [4]: 3% | Population Membrane Permeable-Phenotype (%) [4]: 7% | Population Mitochondria Different-Phenotype (%) [4]: 8% | Population Mitotic Cells (%) [4]: 78% | Population Normal (%) [4]: 96% | Population Pyknosed Nuclei (%) [4]: 29% | Population Tubulin-Different-Phenotype (%) [4]: 54% | Total Cell Count [4]: 146 | Population Apoptotic (%) [5]: 56% | Population Fragmented Nuclei (%) [5]: 13% | Population Healthy Nuclei (%) [5]: 67% | Population Hoechst High Intensity Objects (%) [5]: 3% | Population Membrane Permeable-Phenotype (%) [5]: 2% | Population Mitochondria Different-Phenotype (%) [5]: 3% | Population Mitotic Cells (%) [5]: 43% | Population Normal (%) [5]: 96% | Population Pyknosed Nuclei (%) [5]: 18% | Population Tubulin-Different-Phenotype (%) [5]: 23% | Total Cell Count [5]: 127 | Population Apoptotic (%) [6]: 46% | Population Fragmented Nuclei (%) [6]: 37% | Population Healthy Nuclei (%) [6]: 32% | Population Hoechst High Intensity Objects (%) [6]: 2% | Population Membrane Permeable-Phenotype (%) [6]: 18% | Population Mitotic Cells (%) [6]: 53% | Population Normal (%) [6]: 97% | Population Pyknosed Nuclei (%) [6]: 29% | Population Tubulin-Different-Phenotype (%) [6]: 69% | Total Cell Count [6]: 104 | Population Apoptotic (%) [7]: 42% | Population Fragmented Nuclei (%) [7]: 17% | Population Healthy Nuclei (%) [7]: 66% | Population Hoechst High Intensity Objects (%) [7]: 3% | Population Membrane Permeable-Phenotype (%) [7]: 1% | Population Mitochondria Different-Phenotype (%) [7]: 2% | Population Mitotic Cells (%) [7]: 57% | Population Normal (%) [7]: 96% | Population Pyknosed Nuclei (%) [7]: 15% | Population Tubulin-Different-Phenotype (%) [7]: 19% | Total Cell Count [7]: 171 | Population Fragmented Nuclei (%) [8]: 25% | Population Healthy Nuclei (%) [8]: 49% | Population Hoechst High Intensity Objects (%) [8]: 4% | Population Membrane Permeable-Phenotype (%) [8]: 5% | Population Normal (%) [8]: 95% | Population Pyknosed Nuclei (%) [8]: 25% | Population Tubulin-Different-Phenotype (%) [8]: 50% | Total Cell Count [8]: 142 | Population Apoptotic (%) [9]: 57% | Population Fragmented Nuclei (%) [9]: 18% | Population Healthy Nuclei (%) [9]: 66% | Population Hoechst High Intensity Objects (%) [9]: 3% | Population Membrane Permeable-Phenotype (%) [9]: 1% | Population Mitochondria Different-Phenotype (%) [9]: 3% | Population Mitotic Cells (%) [9]: 42% | Population Normal (%) [9]: 96% | Population Pyknosed Nuclei (%) [9]: 15% | Population Tubulin-Different-Phenotype (%) [9]: 26% | Total Cell Count [9]: 128 | Population Apoptotic (%) [10]: 66% | Population Fragmented Nuclei (%) [10]: 47% | Population Healthy Nuclei (%) [10]: 40% | Population Hoechst High Intensity Objects (%) [10]: 5% | Population Membrane Permeable-Phenotype (%) [10]: 5% | Population Mitochondria Different-Phenotype (%) [10]: 7% | Population Mitotic Cells (%) [10]: 33% | Population Normal (%) [10]: 94% | Population Pyknosed Nuclei (%) [10]: 12% | Population Tubulin-Different-Phenotype (%) [10]: 72% | Total Cell Count [10]: 105 | Population Apoptotic (%) [11]: 71% | Population Fragmented Nuclei (%) [11]: 16% | Population Healthy Nuclei (%) [11]: 63% | Population Hoechst High Intensity Objects (%) [11]: 7% | Population Membrane Permeable-Phenotype (%) [11]: 1% | Population Mitochondria Different-Phenotype (%) [11]: 2% | Population Mitotic Cells (%) [11]: 28% | Population Normal (%) [11]: 92% | Population Pyknosed Nuclei (%) [11]: 20% | Population Tubulin-Different-Phenotype (%) [11]: 20% | Total Cell Count [11]: 171 | Population Apoptotic (%) [12]: 29% | Population Fragmented Nuclei (%) [12]: 34% | Population Healthy Nuclei (%) [12]: 45% | Population Hoechst High Intensity Objects (%) [12]: 9% | Population Membrane Permeable-Phenotype (%) [12]: 7% | Population Mitochondria Different-Phenotype (%) [12]: 5% | Population Mitotic Cells (%) [12]: 70% | Population Normal (%) [12]: 90% | Population Tubulin-Different-Phenotype (%) [12]: 51% | Total Cell Count [12]: 131

COc1cc(C(=O)N(CCCc2ccccc2)Cc2ccc(CC(=O)O)cc2)cc(OC)c1C
Population Apoptotic (%) [1]: 63% | Population Fragmented Nuclei (%) [1]: 14% | Population Healthy Nuclei (%) [1]: 73% | Population Hoechst High Intensity Objects (%) [1]: 2% | Population Membrane Permeable-Phenotype (%) [1]: 0% | Population Mitochondria Different-Phenotype (%) [1]: 0% | Population Mitotic Cells (%) [1]: 36% | Population Normal (%) [1]: 97% | Population Pyknosed Nuclei (%) [1]: 12% | Population Tubulin-Different-Phenotype (%) [1]: 15% | Total Cell Count [1]: 160 | Population Apoptotic (%) [2]: 42% | Population Fragmented Nuclei (%) [2]: 37% | Population Healthy Nuclei (%) [2]: 45% | Population Hoechst High Intensity Objects (%) [2]: 4% | Population Membrane Permeable-Phenotype (%) [2]: 11% | Population Mitochondria Different-Phenotype (%) [2]: 5% | Population Mitotic Cells (%) [2]: 57% | Population Normal (%) [2]: 95% | Population Pyknosed Nuclei (%) [2]: 16% | Population Tubulin-Different-Phenotype (%) [2]: 36% | Total Cell Count [2]: 176 | Population Apoptotic (%) [3]: 41% | Population Fragmented Nuclei (%) [3]: 16% | Population Healthy Nuclei (%) [3]: 70% | Population Hoechst High Intensity Objects (%) [3]: 2% | Population Membrane Permeable-Phenotype (%) [3]: 0% | Population Mitochondria Different-Phenotype (%) [3]: 5% | Population Mitotic Cells (%) [3]: 58% | Population Normal (%) [3]: 97% | Population Pyknosed Nuclei (%) [3]: 12% | Population Tubulin-Different-Phenotype (%) [3]: 28% | Total Cell Count [3]: 197 | Population Apoptotic (%) [4]: 45% | Population Fragmented Nuclei (%) [4]: 25% | Population Healthy Nuclei (%) [4]: 61% | Population Hoechst High Intensity Objects (%) [4]: 4% | Population Membrane Permeable-Phenotype (%) [4]: 7% | Population Mitochondria Different-Phenotype (%) [4]: 4% | Population Mitotic Cells (%) [4]: 54% | Population Normal (%) [4]: 95% | Population Pyknosed Nuclei (%) [4]: 13% | Population Tubulin-Different-Phenotype (%) [4]: 47% | Total Cell Count [4]: 181 | Population Apoptotic (%) [5]: 68% | Population Fragmented Nuclei (%) [5]: 11% | Population Healthy Nuclei (%) [5]: 77% | Population Hoechst High Intensity Objects (%) [5]: 1% | Population Membrane Permeable-Phenotype (%) [5]: 0% | Population Mitochondria Different-Phenotype (%) [5]: 0% | Population Mitotic Cells (%) [5]: 31% | Population Normal (%) [5]: 98% | Population Pyknosed Nuclei (%) [5]: 10% | Population Tubulin-Different-Phenotype (%) [5]: 13% | Total Cell Count [5]: 156 | Population Apoptotic (%) [6]: 52% | Population Fragmented Nuclei (%) [6]: 44% | Population Healthy Nuclei (%) [6]: 41% | Population Hoechst High Intensity Objects (%) [6]: 4% | Population Membrane Permeable-Phenotype (%) [6]: 1% | Population Mitochondria Different-Phenotype (%) [6]: 6% | Population Mitotic Cells (%) [6]: 48% | Population Normal (%) [6]: 95% | Population Pyknosed Nuclei (%) [6]: 13% | Population Tubulin-Different-Phenotype (%) [6]: 28% | Total Cell Count [6]: 189 | Population Apoptotic (%) [7]: 55% | Population Fragmented Nuclei (%) [7]: 12% | Population Healthy Nuclei (%) [7]: 76% | Population Hoechst High Intensity Objects (%) [7]: 1% | Population Membrane Permeable-Phenotype (%) [7]: 1% | Population Mitochondria Different-Phenotype (%) [7]: 6% | Population Mitotic Cells (%) [7]: 45% | Population Normal (%) [7]: 98% | Population Pyknosed Nuclei (%) [7]: 10% | Population Tubulin-Different-Phenotype (%) [7]: 25% | Total Cell Count [7]: 192 | Population Apoptotic (%) [8]: 40% | Population Fragmented Nuclei (%) [8]: 25% | Population Healthy Nuclei (%) [8]: 61% | Population Hoechst High Intensity Objects (%) [8]: 4% | Population Membrane Permeable-Phenotype (%) [8]: 5% | Population Mitochondria Different-Phenotype (%) [8]: 0% | Population Mitotic Cells (%) [8]: 59% | Population Normal (%) [8]: 96% | Population Pyknosed Nuclei (%) [8]: 13% | Population Tubulin-Different-Phenotype (%) [8]: 41% | Total Cell Count [8]: 175 | Population Apoptotic (%) [9]: 90% | Population Fragmented Nuclei (%) [9]: 21% | Population Healthy Nuclei (%) [9]: 72% | Population Hoechst High Intensity Objects (%) [9]: 1% | Population Membrane Permeable-Phenotype (%) [9]: 0% | Population Mitochondria Different-Phenotype (%) [9]: 0% | Population Mitotic Cells (%) [9]: 10% | Population Normal (%) [9]: 98% | Population Pyknosed Nuclei (%) [9]: 6% | Population Tubulin-Different-Phenotype (%) [9]: 17% | Total Cell Count [9]: 168 | Population Apoptotic (%) [10]: 52% | Population Fragmented Nuclei (%) [10]: 50% | Population Healthy Nuclei (%) [10]: 41% | Population Hoechst High Intensity Objects (%) [10]: 2% | Population Membrane Permeable-Phenotype (%) [10]: 3% | Population Mitochondria Different-Phenotype (%) [10]: 9% | Population Mitotic Cells (%) [10]: 47% | Population Normal (%) [10]: 97% | Population Pyknosed Nuclei (%) [10]: 8% | Population Tubulin-Different-Phenotype (%) [10]: 40% | Total Cell Count [10]: 211 | Population Apoptotic (%) [11]: 77% | Population Fragmented Nuclei (%) [11]: 25% | Population Healthy Nuclei (%) [11]: 65% | Population Hoechst High Intensity Objects (%) [11]: 2% | Population Membrane Permeable-Phenotype (%) [11]: 1% | Population Mitochondria Different-Phenotype (%) [11]: 5% | Population Mitotic Cells (%) [11]: 22% | Population Normal (%) [11]: 97% | Population Pyknosed Nuclei (%) [11]: 9% | Population Tubulin-Different-Phenotype (%) [11]: 32% | Total Cell Count [11]: 195 | Population Apoptotic (%) [12]: 58% | Population Fragmented Nuclei (%) [12]: 38% | Population Healthy Nuclei (%) [12]: 54% | Population Hoechst High Intensity Objects (%) [12]: 5% | Population Membrane Permeable-Phenotype (%) [12]: 5% | Population Mitochondria Different-Phenotype (%) [12]: 3% | Population Mitotic Cells (%) [12]: 41% | Population Normal (%) [12]: 94% | Population Pyknosed Nuclei (%) [12]: 6% | Population Tubulin-Different-Phenotype (%) [12]: 46% | Total Cell Count [12]: 187
